Compounds with a hit are over-represented: about 3.7% of the library has one in this group of screens.
hERG rescue – compounds protecting human hERG from proarrhythmic drug block. actives 0.51% (n = 310,000). activation (rescue from dofetilide block), less the hit threshold, % at 10 µM. AID 1511. CHO-hERG, FluxOR thallium flux, dofetilide IC70 present;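 active = activation above the mean of controls blocked by dofetilide plus 5 SD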;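 note: thallium influx through hERG after potassium depolarization seen as dye fluorescence rise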
KCNK3 block – human KCNK3 channel inhibition, primary screen; CHO-KCNK3 thallium flux, FluxOR fluorescence; stronger effect = lower value; B-score at 10 µM; actives 0.84% (n = 340,000);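 active = B-score under library mean minus 4 SD, starting fluorescence ratio at most library mean plus 5 SD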;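 note: more negative B-score means stronger inhibition of thallium flux through KCNK3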
KCNQ1 block – blocks the human KCNQ1 potassium channel. CHO-K1 KCNQ1, FluxOR thallium flux fluorescence; stronger effect = higher value. B-score at 10 µM. P51787. actives 1.3% (n = 310,000);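 active = compounds whose thallium flux B-score, printed positive for inhibition, exceeds three library SD while starting fluorescence stays within three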;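 note: channel opened by potassium depolarization with thallium stimulus after 20 min compound exposure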
KCNK9 block – human KCNK9 channel inhibition; B-score at 10 µM; Q9NPC2; HEK293 KCNK9, FluxOR thallium flux fluorescence; stronger effect = lower value; actives 1.2% (n = 310,000);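 active = ratio B-score over 3 SD below the library mean, with starting fluorescence within 5 SD of its mean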;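 note: negative B-score means less thallium flux so channel inhibition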
Kir21 block – Kir2.1 (mouse) channel inhibition; B-score at 10 µM; AID 1672; P35561; HEK293-Kir2.1, FluxOR thallium flux fluorescence; stronger effect = lower value; actives 0.85% (n = 310,000);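 active = fluorescence ratio B-score at or below minus 3 SD of library scores, with starting-brightness B-score within 2 SD, cut at about -4.2 in these data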;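 note: channel flux triggered by added potassium and thallium sulfate stimulus; B-score of peak minus minimum fluorescence over baseline after thallium stimulus; more negative B-score means stronger Kir2.1 block with less thallium influx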
KCNQ1 act – potentiators or activators of human KCNQ1 potassium channel. B-score at 10 µM. P51787. actives 0.35% (n = 310,000). CHO-K1 KCNQ1, thallium flux FluxOR fluorescence; stronger effect = higher value. AID 2648;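 active = fluorescence ratio B-score, a plate-corrected score, at least three library SD, with initial intensity B-score within 5 SD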
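Schedule – 37 °C overnight plating, 90-min dark dye load, 20-min compound pretreatment · System – stable KCNQ1 CHO-K1 line · Probe or stimulus – thallium- and potassium-containing depolarizing buffer · Measured by – kinetic FluxOR fluorescence, 10 s baseline plus 110 s post-stimulus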
Active calls of the source: *; i = inactive; . = no result given.

SMILES | hERG rescue | KCNK3 block | KCNQ1 block | KCNK9 block | Kir21 block | KCNQ1 act
CNCc1ccccc1Sc1ccc(O)c(O)c1 | -1.7 | i | i | i | -6.49* | i
CN1CCN(c2nc(-c3cccs3)cc(C(F)(F)F)n2)CC1 | -0.2 | i | i | i | -1.36 | 10*
Cc1ccc(C(CNC(=O)Nc2ccc(Cl)cc2)N2CCN(C)CC2)cc1 (centres undefined) | -14.7 | i | i | i | -0.83 | i
O=c1nc(/C=C/c2ccc(-c3ccc(F)cc3)o2)cc(C(F)(F)F)[nH]1 | -26.9 | . | 11* | i | -11.6 | i
COc1ccc(-c2noc(CN3CCCCC3)n2)cc1OC | -13.8 | i | i | i | 2.34 | i
O=C(C1=C[C@@H](c2ccccc2)C[C@@H](OCc2ccc(CO)cc2)O1)N1CCCCCCC1 | -10.0 | i | i | i | -0.14 | i
CC(C)(C)c1ccc(CNC(=O)c2ccc3c(c2)NC(=O)CO3)cc1 | 2.7 | i | i | i | 1.12 | i
COC(=O)c1cc(-c2ccccc2)n(CCN)c1C | -3.9 | i | i | i | -1.47 | i
O=C(NC1CC1)C1CCN(C(=O)c2ccc(Cl)cc2Cl)CC1 | -0.8 | i | i | i | 0.91 | i
CC(Oc1cccc(Cl)c1)C(=O)Nc1cc(S(=O)(=O)N2CCOCC2)ccc1N1CCCCC1 (centres undefined) | -15.1 | i | 7* | i | 2.42 | i
C=CCOC(=O)C1=C[C@H](c2ccc3c(c2)OCO3)C[C@H](OCCCCO)O1 | -2.2 | i | i | i | 1.33 | i
Cc1cc(O)c(C(=O)Nc2cccc(Cl)c2)c(=O)n1C | -7.8 | i | i | i | 0.11 | i
Cc1ccc(S(=O)(=O)N2CCN(C(=O)c3ccc(Br)o3)CC2)c(C)c1 | -11.9 | i | i | i | -0.46 | 11*
O=C(c1ccc(OC2CCN(Cc3ccc(F)cc3)CC2)cc1)N1CCCC1 | -5.4 | i | i | i | -4.21* | i
CCOC(=O)CN1C(=O)CN(c2ccc(C)c(C)c2)C1=O | -2.8 | i | i | i | 0.51 | i
COc1ccc(CCNC(=O)c2coc3ccccc3c2=O)cc1OC | -17.8 | i | i | i | -1.54 | i
CC1CCN(CCCCOc2ccccc2-c2ccccc2)CC1 | -17.6 | i | i | i | -9.65* | i
COc1cccc(C(c2nnnn2Cc2ccco2)N2CCN(c3cccc(C)c3C)CC2)c1OC (centres undefined) | -5.8 | i | 6* | -6.75* | 0.14 | i
O=C(O[C@@H](C(=O)O)[C@@H](OC(=O)c1ccccc1)C(=O)O)c1ccccc1 | . | i | . | . | . | .
O=C(Cc1c(Cl)cccc1Cl)N/N=C/c1cccnc1 | -8.3 | i | i | i | -0.82 | i
CCC(=O)NC(=S)NNC(=O)c1ccc(OC)cc1 | -7.2 | i | i | -7.17* | -0.63 | i
NS(=O)(=O)c1ccc(NC(=S)NCc2cccs2)cc1 | 6.6* | i | i | i | -0.59 | i
CC(=O)c1ccc(NC(=O)C(C)Oc2ccc(N(C)S(=O)(=O)c3ccc(C)cc3)cc2)cc1 (centres undefined) | . | i | . | . | . | .
Cc1ccc(C2=NN(C(=O)c3ccccc3F)C(c3ccccc3F)C2)cc1 (centres undefined) | -5.0 | i | 7* | i | 0 | i
Cc1ccc(NC(=O)CSc2nn(-c3ccc(Cl)cc3)c(=S)s2)cc1S(=O)(=O)N(C)C | -10.7 | i | 6* | i | -2.95 | i
CC1CCN(C(=S)NC(=O)c2ccc(F)cc2)CC1 | . | i | . | . | . | .
Clc1ccc(/C(Cc2nc3ccccc3[nH]2)=N\Nc2ccccc2)cc1 | -15.0 | i | 9* | -7.2* | -0.1 | i
COc1ccc(C(=O)CC(=O)C(=O)Nc2ccccc2C(F)(F)F)cc1 | 7.8* | i | i | i | 0.4 | 12*
O=C(CSc1ccc([N+](=O)[O-])cn1)Nc1ccccc1N1CCOCC1 | -9.6 | i | i | i | -4.58* | i

Compound activity (PubChem BioAssay)
